# Compound activity deposited in PubChem by several laboratories.
# MC4R antag cAMP: human MC4R antagonism in cAMP assay; P32245; MC4R-expressing cells, MTII-stimulated cAMP, LANCE TR-FRET; inhibition, % at 6.5 µM; 360,000 compounds, 0.48% hits; AID 540295;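 active means inhibition above its plate's cutoff, the mean of tested wells on that plate plus 3 SD, cut at about 29% in these data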;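 further: 0% = Melanotan II alone and 100% = Melanotan II plus saturating MCL0020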
#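 Material – human MC4R-expressing U2OS cells · Repeats – no replicates · Detection – TR-FRET with Eu-cAMP and labeled anti-cAMP, 671 nm · Times – compound 30 min, challenge 1 h, detection 1 h · Compound – single nominal compound dose of 6.5 µM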
# MC4R ag barr: activates human MC4R beta-arrestin recruitment; 360,000 compounds, 0.98% hits; U2OS MC4R beta-arrestin complementation, luminescence; percent of melanotan II response, DMSO zero; P32245; activation, % at 8.9 µM; AID 540308;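 active means activation above a per-plate cutoff, the mean activation of sample wells on that plate plus 3 SD, cut at about 8% in these data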
# NTR1 agonist: activates human neurotensin receptor 1; NTR1-U2OS beta-arrestin-GFP spot imaging, agonist mode; 330,000 compounds, 0.17% hits; activation, % at 20 µM; P30989;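 active means activation at or above 40% of the spot to cytoplasm intensity ratio, with at least 20 cells analyzed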;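 further: 0% = DMSO without peptide and 100% = 100 nM NTR1 peptide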
# AI-2 QS modul: modulates the Vibrio harveyi AI-2 quorum sensing system; Vibrio harveyi JMH597 AI-2 luminescence/OD600 ratio, 9 h; active compounds read low; strain lacks LuxN and CqsS sensors; 0 = neutral-control median; activity change, % at 7.5 µM; 300,000 compounds, 0.4% hits; AID 2094; in the data active means activity change below about -75%, passing the limit was not always enough;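 further: luminescence divided by OD600 gain over 9 h not by final OD600 alone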
# MC4R barr ag: human MC4R beta-arrestin agonism confirmation. shares compounds with MC4R ag barr. U2OS MC4R beta-arrestin recruitment, luminescence; scaled DMSO 0%, Melanotan II 100%. activation, % at 8.9 µM. 2,400 compounds, 31% hits. AID 602192;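 active means mean activation across replicates above the hit cutoff set in the earlier primary screen, cut at about 8% in these data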
# MOR-DOR barr ag: OPRM1-OPRD1 heterodimer agonism counter-screen | 2,400 compounds, 5.8% hits | U2OS PathHunter beta-arrestin, beta-gal luminescence; percent of deltorphin B response, DMSO zero | shares compounds with MC4R ag barr | AID 602194 | activation, % at 9.2 µM;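 active means mean activation across replicates exceeds the hit threshold derived in the earlier primary screen, cut at about 18% in these data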;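 further: 100% = deltorphin B at 0.9 µM final and 0% = DMSO alone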
# An asterisk follows results filed as active; · = no result given. Compounds with a hit are over-represented: about 1.8% of the library has one in this group of screens.
SMILES,MC4R antag cAMP,MC4R ag barr,NTR1 agonist,AI-2 QS modul,MC4R barr ag,MOR-DOR barr ag
Cc1[nH]c2ccc(-c3nnc(SCC(=O)c4ccccc4F)o3)cc2c1C,16,10*,7,29,1,4
O=C(CCN1C(=O)/C(=C/c2ccccc2)SC1=S)Nc1cccnc1,14,11*,6,15,2,6
CCCCOc1ccc(N2CC(C(=O)NCc3ccco3)CC2=O)cc1 (stereo not given),2,-2,1,38,·,·
Cc1ccc(NC(=O)CCN2C(=O)c3cccc4cccc(c34)C2=O)cc1,5,19*,2,17,3,8
Cc1cc(C)nc(N2CCC(C(=O)Nc3cccc(C(F)(F)F)c3)CC2)n1,1,14*,2,11,0,6
Cc1ccccc1C(=O)NC(=S)NCC(=O)c1ccccc1,5,1,3,8,·,·
Cc1sc2nc(CSc3ccc([N+](=O)[O-])cc3)[nH]c(=O)c2c1C,·,·,4,22,·,·
C=C(C)c1cccc(C(C)(C)NC(=O)NC2CCN(Cc3ccccc3)CC2)c1,5,3,0,10,·,·
COc1ccc(S(=O)(=O)NCC(=O)Nc2ccc(F)cc2)cc1,1,-2,-1,·,·,·
CCC(=O)NC(=S)Nc1ccc(NC(=O)c2ccc(C)c([N+](=O)[O-])c2)cc1,11,11*,7,2,0,7
O=C(COC(=O)c1ccccc1Nc1ccccc1)NCc1ccccc1,-4,25*,10,35,0,7
Cc1cc(C(=O)Nc2nc(-c3ccccn3)cs2)ccc1[N+](=O)[O-],18,-2,5,·,·,·
COc1ccc(-c2ccc3c(c2)S(=O)(=O)c2cccc(C(=O)NCc4cc(C)oc4C(F)(F)F)c2C3=O)cc1OC,12,12*,5,·,27*,12
O=C(COc1nncc2ccccc12)Nc1c(F)c(F)c(F)c(F)c1F,2,-2,-1,-6,·,·
N#Cc1ccc(-c2ccc(OCC(=O)NCC(=O)Nc3ccc(F)c(F)c3F)cc2)cc1,11,18*,1,19,0,8
COc1ccccc1CC(=O)Nc1ccc(-c2noc(COc3ccc(Cl)c(C)c3)n2)cc1,9,10*,7,32,1,7
COc1ccc(-c2csc3ncnc(Nc4ccc(O)cc4)c23)cc1,22,14*,6,36,5,10
O=C(COC(=O)CSc1ccc([N+](=O)[O-])cc1)NCCCc1ccccc1,11,0,-1,26,·,·
O=C(NCc1ccc(OC(F)(F)F)cc1)C1CC(c2ccc(C(F)(F)F)cc2)=NO1 (stereo not given),5,5,1,-13,·,·
COc1ccc(NC2CCCN(C(=O)c3ccc4[nH]c(C)c(C)c4c3)C2)cc1 (stereo not given),1,-4,0,-1,·,·
COc1ccc(-c2noc(-c3ccc(Br)o3)n2)cc1,5,4,-1,6,·,·
CC1=CC(C)(C)n2c(O)c(N=NC(N)=S)c3c(C)ccc1c32,-3,2,17,21,·,·
CCCCN(C(=O)c1ccc([N+](=O)[O-])o1)c1c(N)n(CCCC)c(=O)[nH]c1=O,8,-2,2,11,·,·
CN(C)c1ccc(/C=N\Nc2nc(-c3ccccc3)cc(=O)[nH]2)cc1,-1,27*,4,29,4,5
CC(=O)c1nn(-c2ccc(Cl)cc2)cc1C(=O)c1ccccc1,1,18*,0,3,4,16
SMILES,MC4R antag cAMP,MC4R ag barr,NTR1 agonist,AI-2 QS modul,MC4R barr ag,MOR-DOR barr ag
Cc1cc(Br)ccc1SCC(=O)OC/C(O)=C(\C#N)c1nc2ccccc2[nH]1,20,12*,4,24,3,2
C=CCNC(=O)/C(C#N)=C/c1cn(-c2ccccc2)nc1-c1cccs1,12,33*,5,19,9.1*,9
CCOc1cc(C(=O)NC(C)CCc2ccccc2)cc(OCC)c1OCC (stereo not given),9,14*,0,28,4,8
O=C(CSc1nnc(-c2ccncc2)o1)Nc1cc(Cl)ccc1C(=O)O,-3,1,3,·,·,·
COc1ccc(C=C2SC(=S)N(CCCN3CCOCC3)C2=O)c(OC)c1,7,15*,·,·,5,21*
O=C(COc1c(Br)cc(Br)c2cccnc12)Nc1ccccc1F,-1,13*,19,24,2,2
CC1(C)C[C@H](O)[C@]2(CO)[C@H](O)C[C@]3(C)C(=CCC4[C@@]5(C)CC[C@H](O)C(C)(C)C5CC[C@]43C)[C@@H]2C1 (stereo not given in full),18,19*,8,·,25*,21*
COc1ccc(NC(=O)c2ccc([N+](=O)[O-])o2)cc1,-6,-1,2,-4,·,·
COc1cc(/C=C/C(=O)/C=C(O)/C=C/c2ccc(O)c(OC)c2)ccc1O,8,12*,7,·,12*,6
CSc1ccc(Cl)c(C(=O)NCCOc2cc(C)ccc2C(C)C)c1,-1,2,2,11,·,·
CCOc1ccc(CCNC(=O)COC(=O)C2CC2)cc1OCC,0,0,-1,14,·,·
O=C(COC(=O)CCC1CCCC1)Nc1cccc(S(=O)(=O)N2CCOCC2)c1,2,0,1,-3,·,·
CC(=O)N(C1=C(N)C(=O)c2ccccc2C1=O)C(C)C,8,-1,0,-6,·,·
C=CCN1C(=O)C(Cc2ccc(OC)cc2)S/C1=N\N=C\c1cccs1 (stereo not given),-1,9.9*,2,9,9.7*,2
CSc1nc2ccc(NC(=O)COc3ccccc3F)cc2s1,1,10*,2,·,0,3
N#Cc1c(-c2ccccc2)cc(C2CC2)nc1SCC(=O)O,22,-2,2,53,·,·
O=C(CSc1ccccn1)Nc1ccc2[nH]c(=O)[nH]c2c1,-2,-1,-2,·,·,·
CCOC(=O)C1=C(c2ccccc2)NC(N)=NC1c1ccc(OCc2ccc(Cl)cc2)c(OC)c1 (stereo not given),10,12*,24,26,11*,17
COCCN(C(=O)c1csnn1)C(C(=O)NC1CCCC1)c1ccc(C)cc1 (stereo not given),2,-2,0,26,·,·
CCOC(=O)N1CCN(C(=O)c2ccc3c(c2)NC(=O)/C(=C\c2cccc(C)c2)S3)CC1,-2,4,18,3,·,·
O=C(CN1CCN(CC(=O)Nc2ccccc2Cl)CC1)NCC1(N2CCOCC2)CCCCC1,20,-1,0,·,·,·
O=C(COC(=O)/C=C/c1cccc(Cl)c1)Nc1ccc(N2CCOCC2)cc1,-3,9.8*,2,·,0,8
Cc1cc(C)nc(SCc2nnc(SCC(=O)Nc3ccc(Cl)c(C(F)(F)F)c3)o2)n1,10,11*,1,10,7,9
N#Cc1c(-c2ccccc2)cc(-c2ccc(O)cc2)nc1N,-12,0,4,-15,·,·
